“And” between values parts separate entries of the source, which are not always exact repeats. Equal values may be shown once.
Assays:
[1] = target: T1, 3-oxo-5-alpha-steroid 4-dehydrogenase 1 (Rattus norvegicus, UniProt P24008); assay: 5 alpha- reductase inhibitory activity; assay type: functional
T1 sequence (P24008 whole entry): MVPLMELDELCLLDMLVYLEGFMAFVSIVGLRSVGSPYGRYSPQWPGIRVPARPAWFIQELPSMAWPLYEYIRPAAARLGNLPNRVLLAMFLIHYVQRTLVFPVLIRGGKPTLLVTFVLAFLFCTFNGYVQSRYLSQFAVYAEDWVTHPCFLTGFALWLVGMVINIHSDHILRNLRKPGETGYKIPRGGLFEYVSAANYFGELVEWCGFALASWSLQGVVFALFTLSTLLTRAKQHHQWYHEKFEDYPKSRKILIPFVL

[2] = test system: Rattus norvegicus; assay: Percent conversion of testosterone to dihydrotestosterone in prostate of rats at 3 mg/kg of compound given perorally; assay type: functional, Prostate gland; conditions: route oral
Outline: (§1)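 Rats dosed orally at 1–30 mg/kg, with controls at 0 mg/kg. Prostates removed 4 h later and homogenized. Testosterone and DHT in the homogenate measured by radioimmunoassay and expressed as % conversion of T to DHT. Mean ± SEM of four rats. Groups compared with the 0 mg/kg control by Dunnett test.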

[3] = test system: Rattus norvegicus; assay: Percent conversion of testosterone to dihydrotestosterone in prostate of rats at 30 mg/kg of compound given perorally; assay type: functional, Prostate gland; conditions: route oral; outline: as §1
[4] = test system: Rattus norvegicus; assay: Percent conversion of testosterone to dihydrotestosterone in prostate of rats at 10 mg/kg of compound given perorally; assay type: functional, Prostate gland; conditions: route oral; outline: as §1
[5] = test system: Rattus norvegicus; assay: Concentration of testosterone (T) and DHT in homogenate was determined by radio immunoassay. Values are presented of Four rats, at dose mg/kg, p.o. =10.; assay type: functional; outline: as §1
[6] = Compound was tested in vitro for inhibitory activity against 5-alpha reductase isozyme homogenated from transfected Namalwa; assay type: functional
Outline: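 Homogenate of Namalwa cells transfected to express human type 2 isozyme, 40 μg cellular protein per assay. Buffer 0.1 M Na2HPO4–citrate pH 5.5 with 0.3 μM [14C]testosterone and 2 mM NADPH, across a range of drug concentrations. IC50 given as mean ± SEM of three separate experiments.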

[7] = test system: Rattus norvegicus; assay: Percent conversion of testosterone to dihydrotestosterone in prostate of rats at 0 mg/kg of compound given perorally; assay type: functional, Prostate gland; conditions: route oral; outline: as §1
[8] = test system: Rattus norvegicus; assay: Percent conversion of testosterone to dihydrotestosterone in prostate of rats at 1 mg/kg of compound given perorally; assay type: functional, Prostate gland; conditions: route oral; outline: as §1
[9] = target: T2, 3-oxo-5-alpha-steroid 4-dehydrogenase 2 (Rattus norvegicus, UniProt P31214); assay: Compound was tested in vitro for inhibitory activity against type 2 5-alpha reductase Isozyme homogenated from rat epididymis; assay type: functional
T2 sequence (P31214 whole entry): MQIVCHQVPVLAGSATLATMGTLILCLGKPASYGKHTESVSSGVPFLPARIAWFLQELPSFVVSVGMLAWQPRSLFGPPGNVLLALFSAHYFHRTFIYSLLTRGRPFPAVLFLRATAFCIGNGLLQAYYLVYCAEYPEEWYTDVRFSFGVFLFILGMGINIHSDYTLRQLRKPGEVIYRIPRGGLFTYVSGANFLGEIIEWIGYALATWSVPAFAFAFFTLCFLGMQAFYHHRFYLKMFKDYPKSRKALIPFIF
Outline: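 Epididymal particulates from male Wistar rats (200–300 g), pelleted at 100000g for 0.5 h. Compounds added in ethanol. Incubated 37 °C for 10 min, then stopped and extracted with ethyl acetate. Inhibition taken from [14C]DHT conversion versus a blank.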

[10] = target: T3, 3-oxo-5-alpha-steroid 4-dehydrogenase 1 (Rattus norvegicus) (UniProt P24008); assay: Inhibitory activity of compound towards 5-alpha reductase from rat =; conditions: 100 nM
T3 sequence (whole entry): T1 sequence (P24008 whole entry)

SMILES | IC50 [1] [nM] | IC50 [6] [nM] | IC50 [9] [nM] | IC50 [10] [nM] | Conversion [2] [%] | Conversion [3] [%] | Conversion [4] [%] | Conversion [5] [%] | Conversion [7] | Conversion [8] [%]
C/C(=C\C(=O)Nc1ccccc1OCCCC(=O)O)c1ccc2c(ccn2C(c2ccccc2)c2ccccc2)c1 | 5.6 | – | – | – | – | – | – | – | – | –
CCCC(CCC)n1ccc2cc(/C(=C/C(=O)Nc3ccccc3OCCCC(=O)O)CC)ccc21 | – | 341 | – | – | 87 | 73 | 84 | 84 | 96% | –
C/C(=C\C(=O)Nc1ccccc1OCCCC(=O)O)c1ccc2c(ccn2C(c2ccc(F)cc2)c2ccc(F)cc2)c1 | – | 215 | – | – | – | 62 | 85 | – | 98% and 93% | –
CC/C(=C\C(=O)Nc1ccccc1OCCCC(=O)O)c1ccc2c(ccn2C(c2ccccc2)c2ccccc2)c1 | 2.5 | – | – | – | – | – | – | – | – | –
CC(C)(C)NC(=O)[C@H]1CC[C@H]2[C@@H]3CC[C@H]4NC(=O)C=C[C@]4(C)[C@H]3CC[C@]12C [FINASTERIDE] | – | 0.58 | 2.1 | 10 | 49 | 39 | 50 | – | 84% | 64

Second part, led by results:

IC50 [1] [nM] | IC50 [6] [nM] | IC50 [9] [nM] | IC50 [10] [nM] | SMILES | Conversion [2] [%] | Conversion [3] [%] | Conversion [4] [%] | Conversion [5] [%] | Conversion [7] | Conversion [8] [%]
– | 78.7 | – | – | Cc1c(O[C@@H](C)c2ccc(CC(C)C)cc2)ccc(C(=O)Nc2ccccc2OCCCC(=O)O)c1C (racemic) | 88 | 54 | 56 | – | 91% | 82
– | 357 | – | – | CC/C(=C\C(=O)Nc1ccccc1OCCCC(=O)O)c1ccc2c(ccn2C(c2ccc(F)cc2)c2ccc(F)cc2)c1 | 76 | 50 | 70 | – | 94% | –

— ChEMBL document CHEMBL1129602, “Indole derivatives as a new class of steroid 5 alpha-reductase inhibitors” (J Med Chem, 1996)
